Data as given in ChEMBL document CHEMBL2203229, “Structure Activity Relationship Study of the Cleistriosides and Cleistetrosides for Antibacterial/Anticancer Activity” (ACS Med Chem Lett, 2012).
In brackets after ≈: the same amount, converted by molar mass.

How the values were obtained:
[1] = system: Escherichia coli; assay: Antibacterial activity against Escherichia coli K-12 MG1655 assessed as growth inhibition after 16 hrs by broth dilution method; format: functional; details: K-12 substr. MG1655, 16 h
Method in brief: (§1)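 Strains grown overnight in LB, diluted 10-fold, shaken at 37 °C for 45 min–1 h (~10⁸ CFU/mL), then diluted ~1000-fold to ~10⁵ CFU/mL. Broth dilution in LB: 20 mM DMSO stocks, 1:2 serial dilutions giving seven concentrations, inoculum added 1:1. OD600 read with shaking.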

[2] = system: NCI-H460; assay: Growth inhibition of human NCI-H460 cells after 48 hrs by sulforhodamine B assay; format: functional; details: NCI-H460, 48 h
Method in brief: (§2)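 Cells in RPMI 1640 with 5% FBS, plated at 5,000–40,000/well and grown 24 h. Time-zero plates fixed with TCA. Five drug concentrations, 48 h at 37 °C, 5% CO₂. Fixation with TCA (10% final for adherent lines; 16% final for suspension lines), staining with 0.4% SRB, reading at 515 nm. GI50 is the concentration giving a 50% reduction in net protein increase relative to time zero.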

[3] = system: MDA-MB-435; assay: Growth inhibition of human MDA-MB-435 cells after 48 hrs by sulforhodamine B assay; format: functional; details: MDA-MB-435, 48 h; method in brief: as §2
[4] = system: BT-549; assay: Growth inhibition of human BT549 cells after 48 hrs by sulforhodamine B assay; format: functional; details: BT-549, 48 h; method in brief: as §2
[5] = system: MCF7; assay: Growth inhibition of human MCF7 cells after 48 hrs by sulforhodamine B assay; format: functional; details: MCF7, 48 h; method in brief: as §2
[6] = system: A498; assay: Growth inhibition of human A498 cells after 48 hrs by sulforhodamine B assay; format: functional; details: A498, 48 h; method in brief: as §2
[7] = system: NCI-H460; assay: Cytotoxicity against human NCI-H460 cells assessed as inhibition of cell viability by MTT assay; format: functional, cell-based
Method in brief: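 NCI-H460 cells in RPMI 1640 with 10% FBS and 2 mM glutamine at 37 °C, 5% CO₂. Seeded at 10,000 cells/well for 12 h, then dosed in 1% FBS medium (DMSO below 0.1% final). MTT (10 µL of 5 mg/mL) for 4 h, formazan dissolved in DMSO for 45 min, absorbance at 562 nm. Triplicate wells, at least three runs (N = 9).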

[8] = system: SF-539; assay: Growth inhibition of human SF539 cells after 48 hrs by sulforhodamine B assay; format: functional; details: SF-539, 48 h; method in brief: as §2
[9] = system: Escherichia coli; assay: Antibacterial activity against Escherichia coli K-12 BAS901 harboring genetically modified imp-4213, zab4292::Tn5 assessed as growth inhibition after 16 hrs by broth dilution method; format: functional; details: K-12 BAS901, 16 h
Method in brief: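 Kanamycin-resistant strain grown overnight in LB with kanamycin 50 µg/mL, diluted 10-fold, then shaken at 37 °C for 45 min–1 h (~10⁸ CFU/mL). Diluted ~1000-fold to 10⁵ CFU/mL in LB. DMSO stocks (20 mM) prepared as 4X working solutions in LB. Seven 1:2 serial dilutions mixed with equal-volume inoculum. OD600 read with shaking.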

[10] = system: SNB-75; assay: Growth inhibition of human SNB75 cells after 48 hrs by sulforhodamine B assay; format: functional; details: SNB-75, 48 h; method in brief: as §2
[11] = system: CAKI-1; assay: Growth inhibition of human CAKI-1 cells after 48 hrs by sulforhodamine B assay; format: functional; details: CAKI-1, 48 h; method in brief: as §2
[12] = system: HT-29; assay: Growth inhibition of human HT-29 cells after 48 hrs by sulforhodamine B assay; format: functional; details: HT-29, 48 h; method in brief: as §2
[13] = system: HCT-15; assay: Growth inhibition of human HCT15 cells after 48 hrs by sulforhodamine B assay; format: functional; details: HCT-15, 48 h; method in brief: as §2
[14] = Growth inhibition of human NCI-ADR-RES cells after 48 hrs by sulforhodamine B assay; format: functional; method in brief: as §2
[15] = system: DU-145; assay: Growth inhibition of human DU145 cells after 48 hrs by sulforhodamine B assay; format: functional; details: DU-145, 48 h; method in brief: as §2
[16] = system: SR; assay: Growth inhibition of human SR cells after 48 hrs by sulforhodamine B assay; format: functional; method in brief: as §2
[17] = Antibacterial activity against Bacillus subtilis JH642 containing trpC2 pheA1 assessed as growth inhibition after 16 hrs by broth dilution method; format: functional, Bacillus subtilis subsp. subtilis str. JH642; method in brief: as §1
[18] = system: A549; assay: Growth inhibition of human A549 cells after 48 hrs by sulforhodamine B assay; format: functional; details: A549, 48 h; method in brief: as §2
[19] = system: SK-MEL-5; assay: Growth inhibition of human SK-MEL-5 cells after 48 hrs by sulforhodamine B assay; format: functional; details: SK-MEL-5, 48 h; method in brief: as §2
[20] = system: PC-3; assay: Growth inhibition of human PC3 cells after 48 hrs by sulforhodamine B assay; format: functional; details: PC-3, 48 h; method in brief: as §2
[21] = system: OVCAR-3; assay: Growth inhibition of human OVCAR3 cells after 48 hrs by sulforhodamine B assay; format: functional; details: OVCAR-3, 48 h; method in brief: as §2
[22] = system: RPMI-8226; assay: Growth inhibition of human RPMI8226 cells after 48 hrs by sulforhodamine B assay; format: functional; details: RPMI-8226, 48 h; method in brief: as §2

## CCCCCCCCCCCCO[C@@H]1O[C@@H](C)[C@H](O[C@@H]2O[C@@H](C)[C@H](OC(C)=O)[C@@H](O[C@@H]3O[C@@H](C)[C@H](OC(C)=O)[C@@H](O[C@@H]4O[C@@H](C)[C@H](OC(C)=O)[C@@H](O)[C@H]4O)[C@H]3OC(C)=O)[C@H]2O)[C@@H](O)[C@H]1O
[1]
  MIC: > 64 µM
[2]
  GI50: 7580 nM
[3]
  GI50: 6000 nM
[4]
  GI50: 8460 nM
[5]
  GI50: 1740 nM
[6]
  GI50: 7570 nM
[7]
  IC50: 9100 nM
[8]
  GI50: 4700 nM
[9]
  MIC: > 64 µM
[10]
  GI50: 1360 nM
[11]
  GI50: 8450 nM
[12]
  GI50: 8020 nM
[13]
  GI50: 7540 nM
[14]
  GI50: 9150 nM
[15]
  GI50: 7920 nM
[16]
  GI50: 1450 nM
[17]
  MIC: 4 µM (≈ 3.76 µg/mL)
[18]
  GI50: 9470 nM
[19]
  GI50: 1760 nM
[20]
  GI50: 5300 nM
[21]
  GI50: 4840 nM
[22]
  GI50: 1860 nM

## CCCCCCCCCCCCO[C@@H]1O[C@@H](C)[C@H](O[C@@H]2O[C@@H](C)[C@H](OC(C)=O)[C@@H](O[C@@H]3O[C@@H](C)[C@H](OC(C)=O)[C@@H](O[C@@H]4O[C@@H](C)[C@H](OC(C)=O)[C@@H](OC(C)=O)[C@H]4OC(C)=O)[C@H]3OC(C)=O)[C@H]2O)[C@@H](O)[C@H]1O
[1]
  MIC: > 64 µM
[2]
  GI50: 930 nM
[3]
  GI50: 880 nM
[4]
  GI50: 1050 nM
[5]
  GI50: 890 nM
[6]
  GI50: 670 nM
[7]
  IC50: 16400 nM
[8]
  GI50: 800 nM
[9]
  MIC: > 64 µM
[10]
  GI50: 540 nM
[11]
  GI50: 860 nM
[12]
  GI50: 910 nM
[13]
  GI50: 820 nM
[14]
  GI50: 920 nM
[15]
  GI50: 800 nM
[16]
  GI50: 920 nM
[17]
  MIC: > 64 µM
[18]
  GI50: 800 nM
[19]
  GI50: 760 nM
[20]
  GI50: 710 nM
[21]
  GI50: 840 nM
[22]
  GI50: 1040 nM

## CCCCCCCCCCCCO[C@@H]1O[C@@H](C)[C@H](O[C@@H]2O[C@@H](C)[C@H](OC(C)=O)[C@@H](O[C@@H]3O[C@@H](C)[C@H](OC(C)=O)[C@@H](O[C@@H]4O[C@@H](C)[C@H](OC(C)=O)[C@@H](O)[C@H]4OC(C)=O)[C@H]3OC(C)=O)[C@H]2O)[C@@H](O)[C@H]1O
[1]
  MIC: > 64 µM
[2]
  GI50: 940 nM
[3]
  GI50: 830 nM
[4]
  GI50: 940 nM
[5]
  GI50: 870 nM
[6]
  GI50: 730 nM
[7]
  IC50: 7500 nM
[8]
  GI50: 830 nM
[9]
  MIC: > 64 µM
[10]
  GI50: 500 nM
[11]
  GI50: 1420 nM
[12]
  GI50: 970 nM
[13]
  GI50: 1010 nM
[14]
  GI50: 3380 nM
[15]
  GI50: 800 nM
[16]
  GI50: 860 nM
[17]
  MIC: 4 µM (≈ 3.92 µg/mL)
[18]
  GI50: 1180 nM
[19]
  GI50: 740 nM
[20]
  GI50: 820 nM
[21]
  GI50: 770 nM
[22]
  GI50: 960 nM
